Measurements taken from article PMC2848690 (Journal of medicinal chemistry, 2010).

How the values were obtained:
[1] = molecular target: recombinant wild type human BCA2 (Homo sapiens, UniProt Q9Y4L5); experiment: Recombinant BCA2 autoubiquitination assay; type: biochemical; conditions: 50 μM compound, 30 min preincubation
In short: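 Test compound stocks (10 mM in DMSO) were diluted in reaction buffer and preincubated with 10 ng recombinant His-BCA2 (final 5 or 50 μM) for 30 min at room temperature. ATP (20 mM stock), ubiquitin (1 μg), rabbit E1 (20 ng) and human UbcH5b (20 ng) were added in Tris-HCl pH 8.0/DTT/MgCl2 buffer. Reactions ran 1 h at 30 °C, then SDS-PAGE and anti-ubiquitin immunoblot.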

MCF-7 cells [2] = experiment: Zinc chloride rescue of growth inhibition, MTT assay in MCF-7; type: cell-based, human; conditions: for Growth inhibitory activity in presence of zinc chloride: compound at its IC50, ZnCl2 600 nM to 75 μM, 5 days, MCF-7
[3] = cited from earlier work
MCF-7 cells [4] = experiment: MTT proliferation assay, MCF-7; type: cell-based, human; conditions: for Mean IC50 ±SD in MCF-7: MTT assay, 72 hour drug exposure (footnote a), BCA2 +ve, ER +ve, three independent experiments; for IC100 (100% growth inhibitory concentration) in MCF-7: delineated from MTT growth curves
In short: (§1)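 Exponentially growing cells were kept in RPMI 1640 with 10% heat-inactivated FBS at 37 °C and 5% CO2. They were dosed with test compound from 0.00001 to 10 μM and read by MTT. Each compound was tested in triplicate. Active compounds had three independent experiments, reported as mean ± SD. IC50 and IC100 were read from growth curves.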

T47D cells = experiment: MTT proliferation assay, T47D; type: cell-based, human; conditions: 72 hour drug exposure (footnote a), BCA2 +ve, ER +ve
In short: as §1

[5] = tested on: BCA2+ cells (MCF-7, T47D, MDA-MB-231/ER); experiment: MTT assay, BCA2-positive breast cancer cell lines as a group; type: cell-based, human; conditions: active if IC50 <10 μM
In short: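 MCF-7, T47D and MDA-MB-231/ER (a stable ERα-transfected, G418-selected clone of MDA-MB-231 kept in 1mg/mL G418) were grown in RPMI 1640 with 10% heat-inactivated FBS at 37 °C and 5% CO2. Exponentially growing cells were exposed to test compound at 0.00001–10 μM for 72 h, and growth was read by MTT. IC50 values came from growth curves, with triplicate wells and three independent experiments (mean ± SD).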

[6] = tested on: BCA2 low/− cells (MDA-MB-231 or MCF10A); experiment: MTT assay, BCA2 low/negative cells as a group; type: cell-based, human; conditions: active if IC50 <10 μM
In short: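 MDA-MB-231 (BCA2 low/−, ER −) was grown in RPMI 1640 with 10% heat-inactivated FBS, and normal MCF10A mammary epithelial cells in MEGM, both at 37 °C and 5% CO2. Exponentially growing cells received test compound at 0.00001–10 μM for 72 h, followed by MTT read-out. IC50 values came from growth curves, with triplicate wells and three independent experiments (mean ± SD).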

BCA2 = BCA2 (Homo sapiens, UniProt Q9Y4L5); experiment: Endogenous BCA2 protein stability in MCF-7 cells; type: cell-based; conditions: 16 hrs exposure at IC100 concentration, compound alone
Chain of BCA2 (Q9Y4L5 whole entry): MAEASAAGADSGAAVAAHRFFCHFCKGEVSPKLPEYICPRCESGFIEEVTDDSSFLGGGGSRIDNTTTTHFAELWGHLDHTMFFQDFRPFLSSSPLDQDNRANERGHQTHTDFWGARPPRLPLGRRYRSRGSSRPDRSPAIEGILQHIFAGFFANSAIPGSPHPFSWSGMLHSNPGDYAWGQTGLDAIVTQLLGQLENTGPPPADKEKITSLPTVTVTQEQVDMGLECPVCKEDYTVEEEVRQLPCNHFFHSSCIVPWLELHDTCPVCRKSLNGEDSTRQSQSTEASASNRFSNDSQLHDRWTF
In short: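 MCF-7 cells (1×10^6) were seeded and grown overnight, then exposed for 16 h to test compound alone, or with cycloheximide (100 μM) and/or a proteasome inhibitor (10 μM). DMSO vehicle controls ran for 16 h. Whole-cell lysates were immunoblotted with in-house anti-BCA2 antibodies, using beta-actin as the loading control.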

ALDH1 = molecular target: T1, ALDH1 (Homo sapiens, UniProt P00352); experiment: ALDH1 inhibition in K562 cells; type: cell-based; conditions: for ALDH-inhibitory activity (in words): K562 cells, 15 μM
T1 sequence (P00352 2-501 limits assumed): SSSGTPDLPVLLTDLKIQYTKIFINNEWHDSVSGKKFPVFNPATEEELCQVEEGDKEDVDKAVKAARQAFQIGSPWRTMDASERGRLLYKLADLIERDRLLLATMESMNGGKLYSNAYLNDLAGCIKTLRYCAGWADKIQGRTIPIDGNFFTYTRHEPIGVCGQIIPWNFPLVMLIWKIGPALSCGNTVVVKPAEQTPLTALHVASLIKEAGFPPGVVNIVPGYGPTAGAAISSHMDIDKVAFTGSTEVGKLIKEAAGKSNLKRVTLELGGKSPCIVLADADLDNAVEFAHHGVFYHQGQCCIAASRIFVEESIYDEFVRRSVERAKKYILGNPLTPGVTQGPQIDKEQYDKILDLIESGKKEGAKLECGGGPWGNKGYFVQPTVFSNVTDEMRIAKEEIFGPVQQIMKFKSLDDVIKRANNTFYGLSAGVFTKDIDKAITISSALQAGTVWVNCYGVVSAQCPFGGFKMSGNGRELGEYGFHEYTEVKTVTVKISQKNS

MDA-MB-231 cells = experiment: MTT proliferation assay, MDA-MB-231; type: cell-based; conditions: Homo sapiens, MDA-MB-231, 72 h, read-out: Mean IC50 ±SD in MDA-MB-231
In short: as §1

Chain of recombinant wild type human BCA2 (Q9Y4L5 whole entry): as the sequence (Q9Y4L5 whole entry) above

| Structure (SMILES) | Inhibition of autoubiquitination of recombinant BCA2 [1] | Growth inhibitory activity in presence of zinc chloride (MCF-7 cells [2]) | Oral bioavailability [3] [%] | Mean IC50 ±SD in MCF-7 (MCF-7 cells [4]) | IC100 (100% growth inhibitory concentration) in MCF-7 (MCF-7 cells [4]) [µM] | Mean IC50 ±SD in T47D (T47D cells) | Activity in BCA2+ cells [5] | Activity in BCA2 low/− cells [6] | BCA2 protein levels in MCF-7 cells (BCA2) | ALDH-inhibitory activity (in words) (ALDH1) | Effect on the growth of MCF-7 cells (MCF-7 cells [2]; zinc chloride alone) | IC50 (MDA-MB-231 cells) [µM] | ALDH+ K562 cells (%) (ALDH1; compound 15 μM, 45 min at 37 °C) |
| --- | --- | --- | --- | --- | --- | --- | --- | --- | --- | --- | --- | --- | --- |
| CCN(CC)C(=S)SSC(=S)N(CC)CC [Compound 1, bis(diethylaminothiocarbonyl)-disulfide, reference compound] | abolish the autoubiquitination activity | completely abolished | > 80 |  |  |  |  |  |  |  |  |  |  |
| CCCCCCSSC(=S)N(CC)CC [Compound 5d, Hexyl diethylcarbamo(dithioperoxo)thioate] | abolish the autoubiquitination activity | completely abolished |  | submicromolar | 1 | submicromolar | active | inactive | marked reduction | lack ALDH-inhibitory activity |  |  |  |
| S=C(SSC(=S)N1CCCC1)N1CCCC1 [Compound 3c, Bis(pyrrolidinylthiocarbonyl)disulfide] | abolish the autoubiquitination activity |  |  | submicromolar |  | submicromolar |  |  |  |  |  |  |  |
| [Cl-].[Cl-].[Zn+2] [Zinc chloride, zinc (II) chloride] |  |  |  |  |  |  |  |  |  |  | no effect |  |  |
| C1CN(SSN2CCOCC2)CCO1 [Compound 4, 4,4′-dithiodimorpholine] |  |  |  |  |  |  | inactive | inactive |  |  |  |  |  |
| S=C(SSC(=S)N1CCCCC1)N1CCCCC1 [Compound 3a, Bis(piperidinylthiocarbonyl)disulfide] | abolish the autoubiquitination activity | completely abolished |  | submicromolar | 0.25 | submicromolar |  |  | marked reduction |  |  |  |  |
| CCN(CC)C(=S)SSCCO [Compound 5f, 2-Hydroxyethyl diethylcarbamo(dithioperoxo)thioate] | abolish the autoubiquitination activity |  |  | submicromolar |  | submicromolar | active | inactive |  | lack ALDH-inhibitory activity |  | > 10 | 36.9 ± 3.15 |
